# Assay results from ChEMBL document CHEMBL1795332, “Renin inhibitors for the treatment of hypertension: design and optimization of a novel series of pyridone-substituted piperidines” (Bioorg Med Chem Lett, 2011).
# Biological target: T1, Renin (Homo sapiens, UniProt P00797)
# T1 sequence (P00797 whole entry): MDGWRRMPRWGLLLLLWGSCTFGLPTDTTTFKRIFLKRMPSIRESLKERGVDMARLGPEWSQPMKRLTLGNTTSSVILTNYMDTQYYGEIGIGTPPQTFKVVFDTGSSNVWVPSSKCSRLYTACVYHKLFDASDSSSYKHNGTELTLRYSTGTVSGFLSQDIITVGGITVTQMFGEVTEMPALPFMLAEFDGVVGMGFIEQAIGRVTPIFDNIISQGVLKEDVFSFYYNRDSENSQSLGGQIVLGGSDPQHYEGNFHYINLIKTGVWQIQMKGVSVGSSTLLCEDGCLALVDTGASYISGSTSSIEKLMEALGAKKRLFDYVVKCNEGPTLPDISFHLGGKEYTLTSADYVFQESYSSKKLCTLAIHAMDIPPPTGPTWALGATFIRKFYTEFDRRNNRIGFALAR
# Assay: Inhibition of human recombinant renin using Q-FRET substrate after 3 hrs by fluorescence assay
# Details: not given
row,SMILES,IC50 [nM]
1,COCCCc1cc(CN(C(=O)[C@H]2CNCC[C@@H]2c2cc(=O)n(C)c3ccccc23)C2CC2)cc(OCCOC)c1,13
2,COCCCc1cc(CN(C(=O)[C@H]2CNCC[C@@H]2c2cc(=O)n(C)c3cc(Cl)ccc23)C2CC2)cc(OCCOC)c1,2
3,Cn1ccc([C@H]2CCNC[C@@H]2C(=O)N(Cc2cccc(Cl)c2Cl)C2CC2)cc1=O,20
4,COCCc1cc(Cl)c(Cl)c(CN(C(=O)[C@H]2CNCC[C@@H]2c2ccn(C)c(=O)c2)C2CC2)c1,0.6
5,Cn1ccc([C@H]2CCNC[C@@H]2C(=O)N(Cc2cc(CCCC#N)cc(Cl)c2Cl)C2CC2)cc1=O,4.9

# Continued by falling IC50, values first:
row,IC50 [nM],SMILES
1,8.5,Cn1ccc([C@H]2CCNC[C@@H]2C(=O)N(Cc2cc(CCC#N)cc(Cl)c2Cl)C2CC2)cc1=O
2,8,COCCCc1ccc(Cl)c(CN(C(=O)[C@H]2CNCC[C@@H]2c2ccn(C)c(=O)c2)C2CC2)c1
3,4.5,CC(=O)NCCc1cc(Cl)c(Cl)c(CN(C(=O)[C@H]2CNCC[C@@H]2c2ccn(C)c(=O)c2)C2CC2)c1

# Biological target: Voltage-gated inwardly rectifying potassium channel KCNH2 (Homo sapiens, UniProt Q12809)
# Assay: Inhibition of human ERG
# Details: not given
# Chain of Voltage-gated inwardly rectifying potassium channel KCNH2 (Q12809 whole entry): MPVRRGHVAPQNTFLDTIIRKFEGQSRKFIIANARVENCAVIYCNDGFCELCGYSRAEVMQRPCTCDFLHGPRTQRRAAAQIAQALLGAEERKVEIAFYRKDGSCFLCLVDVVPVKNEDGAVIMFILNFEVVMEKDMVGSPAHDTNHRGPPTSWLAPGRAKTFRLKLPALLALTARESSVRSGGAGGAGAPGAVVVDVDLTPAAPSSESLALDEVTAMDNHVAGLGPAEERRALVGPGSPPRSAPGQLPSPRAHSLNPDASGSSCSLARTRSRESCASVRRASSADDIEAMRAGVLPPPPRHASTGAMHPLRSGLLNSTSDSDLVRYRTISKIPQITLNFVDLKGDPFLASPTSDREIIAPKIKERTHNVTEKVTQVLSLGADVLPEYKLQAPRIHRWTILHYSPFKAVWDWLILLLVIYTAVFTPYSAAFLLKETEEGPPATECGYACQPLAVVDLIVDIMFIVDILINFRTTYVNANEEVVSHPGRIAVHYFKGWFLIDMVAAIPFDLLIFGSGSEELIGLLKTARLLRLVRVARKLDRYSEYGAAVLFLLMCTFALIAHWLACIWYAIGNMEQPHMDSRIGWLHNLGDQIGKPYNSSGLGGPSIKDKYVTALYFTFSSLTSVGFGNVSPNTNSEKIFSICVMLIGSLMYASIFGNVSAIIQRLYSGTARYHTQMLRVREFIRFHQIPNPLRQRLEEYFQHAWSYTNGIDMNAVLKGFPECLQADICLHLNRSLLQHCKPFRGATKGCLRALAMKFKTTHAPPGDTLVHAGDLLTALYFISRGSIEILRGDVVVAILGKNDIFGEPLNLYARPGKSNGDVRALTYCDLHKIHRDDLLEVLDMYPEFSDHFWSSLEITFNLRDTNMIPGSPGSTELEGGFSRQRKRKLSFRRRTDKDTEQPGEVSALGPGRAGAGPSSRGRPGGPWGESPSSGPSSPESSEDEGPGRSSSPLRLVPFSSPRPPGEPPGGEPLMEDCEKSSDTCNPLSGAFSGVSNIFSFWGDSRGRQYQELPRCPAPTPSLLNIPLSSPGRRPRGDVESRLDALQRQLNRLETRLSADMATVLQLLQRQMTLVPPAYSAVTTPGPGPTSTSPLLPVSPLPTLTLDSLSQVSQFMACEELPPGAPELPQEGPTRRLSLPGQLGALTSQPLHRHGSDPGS
row,SMILES,Ki [nM]
1,COCCCc1cc(CN(C(=O)[C@H]2CNCC[C@@H]2c2cc(=O)n(C)c3ccccc23)C2CC2)cc(OCCOC)c1,28000
2,Cn1ccc([C@H]2CCNC[C@@H]2C(=O)N(Cc2cccc(Cl)c2Cl)C2CC2)cc1=O,13000
3,COCCc1cc(Cl)c(Cl)c(CN(C(=O)[C@H]2CNCC[C@@H]2c2ccn(C)c(=O)c2)C2CC2)c1,11000
4,Cn1ccc([C@H]2CCNC[C@@H]2C(=O)N(Cc2cc(CCCC#N)cc(Cl)c2Cl)C2CC2)cc1=O,8400
5,Cn1ccc([C@H]2CCNC[C@@H]2C(=O)N(Cc2cc(CCC#N)cc(Cl)c2Cl)C2CC2)cc1=O,17000
6,CC(=O)NCCc1cc(Cl)c(Cl)c(CN(C(=O)[C@H]2CNCC[C@@H]2c2ccn(C)c(=O)c2)C2CC2)c1,> 29000

# Biological target: T1, Renin
# Assay: Inhibition of renin in human plasma using Q-FRET substrate pretreated for 10 mins before substrate addition measured after 1 hr
# Details: not given
row,SMILES,IC50 [nM]
1,COCCCc1cc(CN(C(=O)[C@H]2CNCC[C@@H]2c2cc(=O)n(C)c3ccccc23)C2CC2)cc(OCCOC)c1,39
2,COCCCc1cc(CN(C(=O)[C@H]2CNCC[C@@H]2c2cc(=O)n(C)c3cc(Cl)ccc23)C2CC2)cc(OCCOC)c1,8
3,Cn1ccc([C@H]2CCNC[C@@H]2C(=O)N(Cc2cccc(Cl)c2Cl)C2CC2)cc1=O,42
4,COCCc1cc(Cl)c(Cl)c(CN(C(=O)[C@H]2CNCC[C@@H]2c2ccn(C)c(=O)c2)C2CC2)c1,2.2
5,Cn1ccc([C@H]2CCNC[C@@H]2C(=O)N(Cc2cc(CCCC#N)cc(Cl)c2Cl)C2CC2)cc1=O,10

# Now from value to compound:
row,IC50 [nM],SMILES
1,17,Cn1ccc([C@H]2CCNC[C@@H]2C(=O)N(Cc2cc(CCC#N)cc(Cl)c2Cl)C2CC2)cc1=O
2,25,COCCCc1ccc(Cl)c(CN(C(=O)[C@H]2CNCC[C@@H]2c2ccn(C)c(=O)c2)C2CC2)c1
3,9,CC(=O)NCCc1cc(Cl)c(Cl)c(CN(C(=O)[C@H]2CNCC[C@@H]2c2ccn(C)c(=O)c2)C2CC2)c1

# Biological target: T2, CYP3A4 (Homo sapiens, UniProt P08684)
# Assay: Reversible inhibition of CYP3A4 assessed as conversion of testosterone to 6-beta-hydroxytestosterone at 10 uM relative to control
# Format: ADME
# Details: probe testosterone
# T2 sequence (P08684 whole entry): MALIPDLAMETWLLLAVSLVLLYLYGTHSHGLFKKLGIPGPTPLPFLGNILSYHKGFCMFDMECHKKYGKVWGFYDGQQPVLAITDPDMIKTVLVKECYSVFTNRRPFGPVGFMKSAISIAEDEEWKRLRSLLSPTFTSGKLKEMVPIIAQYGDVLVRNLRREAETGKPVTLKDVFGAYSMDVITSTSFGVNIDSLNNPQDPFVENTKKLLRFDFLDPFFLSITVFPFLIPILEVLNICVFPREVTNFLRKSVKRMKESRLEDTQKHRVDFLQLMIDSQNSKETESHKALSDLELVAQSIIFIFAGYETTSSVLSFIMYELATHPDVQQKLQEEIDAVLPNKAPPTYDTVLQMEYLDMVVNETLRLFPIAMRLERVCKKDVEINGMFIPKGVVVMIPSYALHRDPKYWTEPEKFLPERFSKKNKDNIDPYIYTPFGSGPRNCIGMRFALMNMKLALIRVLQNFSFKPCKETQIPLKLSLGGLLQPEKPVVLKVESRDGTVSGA
row,SMILES,activity % at 10 µM [%]
1,COCCCc1cc(CN(C(=O)[C@H]2CNCC[C@@H]2c2cc(=O)n(C)c3ccccc23)C2CC2)cc(OCCOC)c1,100
2,Cn1ccc([C@H]2CCNC[C@@H]2C(=O)N(Cc2cccc(Cl)c2Cl)C2CC2)cc1=O,61
3,COCCc1cc(Cl)c(Cl)c(CN(C(=O)[C@H]2CNCC[C@@H]2c2ccn(C)c(=O)c2)C2CC2)c1,68
4,Cn1ccc([C@H]2CCNC[C@@H]2C(=O)N(Cc2cc(CCCC#N)cc(Cl)c2Cl)C2CC2)cc1=O,55

# The next lines start with the values.
row,activity % at 10 µM [%],SMILES
1,52,Cn1ccc([C@H]2CCNC[C@@H]2C(=O)N(Cc2cc(CCC#N)cc(Cl)c2Cl)C2CC2)cc1=O
2,97,CC(=O)NCCc1cc(Cl)c(Cl)c(CN(C(=O)[C@H]2CNCC[C@@H]2c2ccn(C)c(=O)c2)C2CC2)c1

# Biological target: T2, CYP3A4
# Assay: Time dependent inhibition of CYP3A4 assessed as conversion of testosterone to 6-beta-hydroxytestosterone at 10 uM relative to control
# Format: ADME
# Details: probe testosterone
# Procedure, shortened: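 Rate of CYP3A4 conversion of testosterone (250 μM) to 6-β-hydroxytestosterone measured before and after a 30 min incubation with compound at 10 μM (in DMSO). Difference expressed as % loss.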
row,SMILES,inhibition at 10 µM [%]
1,COCCCc1cc(CN(C(=O)[C@H]2CNCC[C@@H]2c2cc(=O)n(C)c3ccccc23)C2CC2)cc(OCCOC)c1,5
2,COCCCc1cc(CN(C(=O)[C@H]2CNCC[C@@H]2c2cc(=O)n(C)c3cc(Cl)ccc23)C2CC2)cc(OCCOC)c1,4
3,Cn1ccc([C@H]2CCNC[C@@H]2C(=O)N(Cc2cccc(Cl)c2Cl)C2CC2)cc1=O,37
4,COCCc1cc(Cl)c(Cl)c(CN(C(=O)[C@H]2CNCC[C@@H]2c2ccn(C)c(=O)c2)C2CC2)c1,23
5,Cn1ccc([C@H]2CCNC[C@@H]2C(=O)N(Cc2cc(CCCC#N)cc(Cl)c2Cl)C2CC2)cc1=O,20

# Other lines, results leading:
row,inhibition at 10 µM [%],SMILES
1,15,Cn1ccc([C@H]2CCNC[C@@H]2C(=O)N(Cc2cc(CCC#N)cc(Cl)c2Cl)C2CC2)cc1=O
2,29,COCCCc1ccc(Cl)c(CN(C(=O)[C@H]2CNCC[C@@H]2c2ccn(C)c(=O)c2)C2CC2)c1
3,0,CC(=O)NCCc1cc(Cl)c(Cl)c(CN(C(=O)[C@H]2CNCC[C@@H]2c2ccn(C)c(=O)c2)C2CC2)c1

# Test system: not listed separately
# Assay: Oral bioavailability in Sprague-Dawley rat at 20 mg/kg
# Format: ADME, organism-based
# Details: in vivo
row,SMILES,bioavailability [%]
1,COCCCc1cc(CN(C(=O)[C@H]2CNCC[C@@H]2c2cc(=O)n(C)c3ccccc23)C2CC2)cc(OCCOC)c1,1
2,COCCCc1cc(CN(C(=O)[C@H]2CNCC[C@@H]2c2cc(=O)n(C)c3cc(Cl)ccc23)C2CC2)cc(OCCOC)c1,20
3,Cn1ccc([C@H]2CCNC[C@@H]2C(=O)N(Cc2cccc(Cl)c2Cl)C2CC2)cc1=O,23
4,COCCc1cc(Cl)c(Cl)c(CN(C(=O)[C@H]2CNCC[C@@H]2c2ccn(C)c(=O)c2)C2CC2)c1,18
5,Cn1ccc([C@H]2CCNC[C@@H]2C(=O)N(Cc2cc(CCCC#N)cc(Cl)c2Cl)C2CC2)cc1=O,7

# More lines, now with the values ahead:
row,bioavailability [%],SMILES
1,8,Cn1ccc([C@H]2CCNC[C@@H]2C(=O)N(Cc2cc(CCC#N)cc(Cl)c2Cl)C2CC2)cc1=O
2,14,COCCCc1ccc(Cl)c(CN(C(=O)[C@H]2CNCC[C@@H]2c2ccn(C)c(=O)c2)C2CC2)c1
3,0,CC(=O)NCCc1cc(Cl)c(Cl)c(CN(C(=O)[C@H]2CNCC[C@@H]2c2ccn(C)c(=O)c2)C2CC2)c1
